Laboratory results from ChEMBL document CHEMBL1146231, “Novel semisynthetic derivative of antibiotic Eremomycin active against drug-resistant gram-positive pathogens including Bacillus anthracis” (J Med Chem, 2007).
Converted amounts (≈) assume the structure as drawn. The source made the active and inactive calls. No cut-off for these calls is given here.

Assays:
Enterococcus faecium [1] = experiment: Antimicrobial activity against vancomycin-susceptible Enterococcus faecium 568 isolate; assay type: functional
Summary of the method: (§1)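 MICs were run by broth microdilution as recommended by NCCLS, in cation-adjusted Mueller-Hinton broth. Compound was serially diluted 2-fold, over a final range of 64 to 0.03 µg/mL after inoculation.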

[2] = test system: Staphylococcus epidermidis; experiment: Antimicrobial activity against Staphylococcus epidermidis 533 isolate; assay type: functional; summary of the method: as §1
[3] = test system: Staphylococcus haemolyticus; experiment: Antimicrobial activity against Staphylococcus haemolyticus 602 isolate; assay type: functional; summary of the method: as §1
Enterococcus faecalis [4] = experiment: Antimicrobial activity against vancomycin-susceptible Enterococcus faecalis 559 isolate; assay type: functional; summary of the method: as §1
Enterococcus faecalis [5] = experiment: Antimicrobial activity against vancomycin-resistant Enterococcus faecalis 560 isolate; assay type: functional; summary of the method: as §1
Staphylococcus aureus [6] = experiment: Antimicrobial activity against glycopeptide intermediate resistant Staphylococcus aureus 3798 isolate; assay type: functional; summary of the method: as §1
Enterococcus faecium [7] = experiment: Antimicrobial activity against vancomycin-resistant Enterococcus faecium 569 isolate; assay type: functional; summary of the method: as §1
Staphylococcus aureus [8] = experiment: Antimicrobial activity against glycopeptide intermediate resistant Staphylococcus aureus 3793 isolate; assay type: functional; summary of the method: as §1
Escherichia coli = experiment: Antimicrobial activity against Escherichia coli Esco_25922 isolate; assay type: functional
Enterococcus faecalis [9] = experiment: Antimicrobial activity against vancomycin-resistant Enterococcus faecalis Enfa_vre-2 isolate; assay type: functional; summary of the method: as §1
Enterococcus faecalis [10] = experiment: Antimicrobial activity against vancomycin-resistant Enterococcus faecalis Enfa_t29862 isolate; assay type: functional; summary of the method: as §1
Enterococcus faecalis [11] = experiment: Antimicrobial activity against vancomycin-susceptible Enterococcus faecalis Enfa_29212 isolate; assay type: functional; summary of the method: as §1
Staphylococcus aureus [12] = experiment: Antimicrobial activity against methicillin-resistant Staphylococcus aureus Stau_HIP5827 isolate; assay type: functional; summary of the method: as §1
Bacillus anthracis [13] = experiment: Protection against Bacillus anthracis challenged BALB/c mouse at 25 mg/kg, iv; assay type: functional, organism-based; set-up: dose 25 mg/kg
Bacillus anthracis [14] = experiment: Protection against Bacillus anthracis challenged BALB/c mouse at 50 mg/kg, iv; assay type: functional, organism-based; set-up: dose 50 mg/kg
Mus musculus [15] = experiment: Survival of BALB/c mouse infected with Staphylococcus aureus PGO#172 assessed as mortality at 1 mg/kg, iv; assay type: functional, organism-based; set-up: dose 1 mg/kg
Summary of the method: (§2)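 Mice received a lethal dose of S. aureus PGO#172 (ATCC#29213) by intraperitoneal injection. They were treated with an iv bolus at 1, 5, 10, 25 or 50 mg/kg, in groups of five. Mortality was the endpoint, and ED50 was derived from the dose-response.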

Mus musculus [16] = experiment: Survival of BALB/c mouse infected with Staphylococcus aureus PGO#172 assessed as mortality at 50 mg/kg, iv; assay type: functional, organism-based; set-up: dose 50 mg/kg; summary of the method: as §2
[17] = Clearance in BALB/c mouse at 25 mg/kg, iv; assay type: ADME, organism-based; set-up: dose 25 mg/kg, route intravenous; settings: in vivo
Summary of the method: (§3)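 Female BALB/c mice received the test compound by the iv, sc, ip or po route. Plasma exposure gave Cmax, bioavailability from the sc, ip and po routes, iv half-life, clearance and Vss. Clinical observations and mortality were also recorded.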

[18] = Half life in BALB/c mouse at 25 mg/kg, iv; assay type: ADME, organism-based; set-up: dose 25 mg/kg, route intravenous; settings: in vivo; summary of the method: as §3
[19] = Cmax in BALB/c mouse at 25 mg/kg, ip; assay type: ADME, organism-based; set-up: dose 25 mg/kg, route intraperitoneal; settings: in vivo; summary of the method: as §3
[20] = Bioavailability in BALB/c mouse at 25 mg/kg, ip; assay type: ADME, organism-based; settings: in vivo; summary of the method: as §3
[21] = Bioavailability in BALB/c mouse at 70 mg/kg, po; assay type: ADME, organism-based; settings: in vivo; summary of the method: as §3
[22] = Bioavailability in BALB/c mouse at 25 mg/kg, sc; assay type: ADME, organism-based; settings: in vivo; summary of the method: as §3
[23] = Cmax in BALB/c mouse at 25 mg/kg, iv; assay type: ADME, organism-based; set-up: dose 25 mg/kg, route intravenous; settings: in vivo; summary of the method: as §3
[24] = Volume of distribution in BALB/c mouse at 25 mg/kg, iv; assay type: ADME, organism-based; set-up: dose 25 mg/kg, route intravenous; settings: in vivo, read-out: Vss; summary of the method: as §3
[25] = Cmax in BALB/c mouse at 25 mg/kg, sc; assay type: ADME, organism-based; set-up: dose 25 mg/kg, route subcutaneous; settings: in vivo; summary of the method: as §3

| SMILES | MIC (Enterococcus faecium [1]) [µg/mL] | MIC [2] [µg/mL] | MIC [3] [µg/mL] | MIC (Enterococcus faecalis [4]) [µg/mL] | MIC (Enterococcus faecalis [5]) [µg/mL] | MIC (Staphylococcus aureus [6]) [µg/mL] | MIC (Enterococcus faecium [7]) [µg/mL] | MIC (Staphylococcus aureus [8]) [µg/mL] | other results |
| --- | --- | --- | --- | --- | --- | --- | --- | --- | --- |
| CN[C@H](CC(C)C)C(=O)N[C@H]1C(=O)N[C@@H](CC(N)=O)C(=O)N[C@H]2C(=O)N[C@H]3C(=O)N[C@H](C(=O)N[C@H](C(=O)O)c4cc(O)cc(O)c4-c4cc3ccc4O)[C@H](O[C@@H]3C[C@@](C)(N)[C@H](O)[C@@H](C)O3)c3ccc(cc3)Oc3cc2cc(c3O[C@H]2O[C@@H](CO)[C@H](O)[C@@H](O)[C@@H]2O[C@H]2C[C@](C)(N)[C@@H](O)[C@H](C)O2)Oc2ccc(cc2Cl)[C@H]1O [EREMOMYCIN] | 0.5 (≈ 0.321 µM) | 0.25 (≈ 0.16 µM) | 0.25 (≈ 0.16 µM) | 0.5 (≈ 0.321 µM) | > 128 | 8 (≈ 5.13 µM) | > 128 | 8 (≈ 5.13 µM) | – |
| CN[C@H](CC(C)C)C(=O)N[C@H]1C(=O)N[C@@H](CC(N)=O)C(=O)N[C@H]2C(=O)N[C@H]3C(=O)N[C@H](C(=O)N[C@H](C(=O)O)c4cc(O)cc(O)c4-c4cc3ccc4O)[C@H](O)c3ccc(c(Cl)c3)Oc3cc2cc(c3O[C@@H]2O[C@H](CO)[C@@H](O)[C@H](O)[C@H]2O[C@H]2C[C@](C)(N)[C@H](O)[C@H](C)O2)Oc2ccc(cc2Cl)[C@H]1O [VANCOMYCIN] | – | – | 2 (≈ 1.38 µM) | 1 (≈ 0.69 µM) | > 128 | 8 (≈ 5.52 µM) | > 128 | 16 (≈ 11 µM) | MIC (Escherichia coli): > 50 µg/mL; MIC (Enterococcus faecalis [9]): > 64 µg/mL; MIC (Enterococcus faecalis [10]): > 64 µg/mL; MIC (Enterococcus faecalis [11]): 2 µg/mL (≈ 1.38 µM); MIC (Staphylococcus aureus [12]): 8 µg/mL (≈ 5.52 µM) |
| CN[C@H](CC(C)C)C(=O)N[C@H]1C(=O)N[C@@H](CC(N)=O)C(=O)N[C@H]2C(=O)N[C@H]3C(=O)N[C@H](C(=O)N[C@@H](C(=O)NC45CC6CC(CC(C6)C4)C5)c4cc(O)cc(O)c4-c4cc3ccc4O)[C@H](O[C@@H]3C[C@@](C)(N)[C@H](O)[C@@H](C)O3)c3ccc(cc3)Oc3cc2cc(c3O[C@H]2O[C@@H](CO)[C@H](O)[C@@H](O)[C@@H]2O[C@H]2C[C@](C)(N)[C@@H](O)[C@H](C)O2)Oc2ccc(cc2Cl)[C@H]1O | – | – | – | – | – | – | – | – | Activity (Bacillus anthracis [13]): Active; Activity (Bacillus anthracis [14]): Active; Activity (Mus musculus [15]): inactive; Activity (Mus musculus [16]): Active |
| CN[C@H](CC(C)C)C(=O)N[C@H]1C(=O)N[C@@H](CC(N)=O)C(=O)N[C@H]2C(=O)N[C@H]3C(=O)N[C@H](C(=O)N[C@H](C(=O)NCC4C5CC6CC(C5)CC4C6)c4cc(O)cc(O)c4-c4cc3ccc4O)[C@H](O[C@@H]3C[C@@](C)(N)[C@H](O)[C@@H](C)O3)c3ccc(cc3)Oc3cc2cc(c3O[C@H]2O[C@@H](CO)[C@H](O)[C@@H](O)[C@@H]2O[C@H]2C[C@](C)(N)[C@@H](O)[C@H](C)O2)Oc2ccc(cc2Cl)[C@H]1O (some centres undefined) | 0.5 (≈ 0.293 µM) | 0.5 (≈ 0.293 µM) | 0.5 (≈ 0.293 µM) | 1 (≈ 0.586 µM) | 16 (≈ 9.38 µM) | 2 (≈ 1.17 µM) | 16 (≈ 9.38 µM) | 1 (≈ 0.586 µM) | – |
| CN[C@H](CC(C)C)C(=O)N[C@H]1C(=O)N[C@@H](CC(N)=O)C(=O)N[C@H]2C(=O)N[C@H]3C(=O)N[C@H](C(=O)N[C@H](C(=O)NC(C)C4C5CC6CC(C5)CC4C6)c4cc(O)cc(O)c4-c4cc3ccc4O)[C@H](O[C@@H]3C[C@@](C)(N)[C@H](O)[C@@H](C)O3)c3ccc(cc3)Oc3cc2cc(c3O[C@H]2O[C@@H](CO)[C@H](O)[C@@H](O)[C@@H]2O[C@H]2C[C@](C)(N)[C@@H](O)[C@H](C)O2)Oc2ccc(cc2Cl)[C@H]1O (some centres undefined) | 0.5 (≈ 0.291 µM) | 0.5 (≈ 0.291 µM) | 1 (≈ 0.582 µM) | 1 (≈ 0.582 µM) | 16 (≈ 9.31 µM) | 2 (≈ 1.16 µM) | 16 (≈ 9.31 µM) | 4 (≈ 2.33 µM) | – |
| CN[C@H](CC(C)C)C(=O)N[C@H]1C(=O)N[C@@H](CC(N)=O)C(=O)N[C@H]2C(=O)N[C@H]3C(=O)N[C@H](C(=O)N[C@H](C(=O)NC4C5CC6CC(C5)CC4C6)c4cc(O)cc(O)c4-c4cc3ccc4O)[C@H](O)c3ccc(c(Cl)c3)Oc3cc2cc(c3O[C@H]2O[C@@H](CO)[C@H](O)[C@@H](O)[C@@H]2O[C@H]2C[C@@](C)(N)C(O)[C@@H](C)O2)Oc2ccc(cc2Cl)[C@H]1O (some centres undefined) | 0.5 (≈ 0.316 µM) | 1 (≈ 0.632 µM) | 1 (≈ 0.632 µM) | 0.5 (≈ 0.316 µM) | 64 (≈ 40.4 µM) | 4 (≈ 2.53 µM) | 64 (≈ 40.4 µM) | 4 (≈ 2.53 µM) | – |
| CN[C@H](CC(C)C)C(=O)N[C@H]1C(=O)N[C@@H](CC(N)=O)C(=O)N[C@H]2C(=O)N[C@H]3C(=O)N[C@H](C(=O)N[C@H](C(=O)NC4C5CC6CC(C5)CC4C6)c4cc(O)cc(O)c4-c4cc3ccc4O)[C@H](O[C@@H]3C[C@@](C)(N)[C@H](O)[C@@H](C)O3)c3ccc(cc3)Oc3cc2cc(c3O[C@H]2O[C@@H](CO)[C@H](O)[C@@H](O)[C@@H]2O[C@H]2C[C@](C)(N)[C@@H](O)[C@H](C)O2)Oc2ccc(cc2Cl)[C@H]1O (some centres undefined) | 1 (≈ 0.591 µM) | 0.5 (≈ 0.296 µM) | 1 (≈ 0.591 µM) | 1 (≈ 0.591 µM) | 16 (≈ 9.46 µM) | 2 (≈ 1.18 µM) | 16 (≈ 9.46 µM) | 2 (≈ 1.18 µM) | – |
| CN[C@H](CC(C)C)C(=O)N[C@H]1C(=O)N[C@@H](CC(N)=O)C(=O)N[C@H]2C(=O)N[C@H]3C(=O)N[C@H](C(=O)N[C@H](C(=O)NC45CC6CC(CC(C6)C4)C5)c4cc(O)cc(O)c4-c4cc3ccc4O)[C@H](O[C@@H]3C[C@@](C)(N)[C@H](O)[C@@H](C)O3)c3ccc(cc3)Oc3cc2cc(c3O[C@H]2O[C@@H](CO)[C@H](O)[C@@H](O)[C@@H]2O[C@H]2C[C@](C)(N)[C@@H](O)[C@H](C)O2)Oc2ccc(cc2Cl)[C@H]1O | – | – | – | – | – | – | – | – | clearance [17]: 8.93 mL/min/kg; half-life [18]: 2.8 h; Cmax [19]: 9700 ng/mL; bioavailability [20]: 95%; bioavailability [21]: 0%; bioavailability [22]: 78%; Cmax [23]: 11500 ng/mL; Vd [24]: 2.18 L/kg; Cmax [25]: 7200 ng/mL |
